Measurements: ChEMBL document CHEMBL1130189, “Anionic- and lipophilic-mediated surface binding inhibitors of human leukocyte elastase” (J Med Chem, 1997)
Blank lines part the entries; values can stand above or below the molecule they belong to.

Key:
[1] = biological target: T1, Cathepsin G (Homo sapiens, UniProt P08311); experiment: Inhibition of cathepsin G at pH 7.5 in HEPES buffer containing 200 mM NaCl with substrate Suc-Ala-Ala-Pro-Phe-pNA.
T1 sequence (P08311 whole entry): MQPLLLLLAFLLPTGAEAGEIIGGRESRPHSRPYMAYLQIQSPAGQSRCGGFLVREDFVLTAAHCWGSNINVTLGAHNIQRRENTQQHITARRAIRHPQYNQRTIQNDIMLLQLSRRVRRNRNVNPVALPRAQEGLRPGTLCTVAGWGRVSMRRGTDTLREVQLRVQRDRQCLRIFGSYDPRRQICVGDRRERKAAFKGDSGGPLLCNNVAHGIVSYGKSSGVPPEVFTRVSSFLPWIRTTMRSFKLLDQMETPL
Outline: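 Wells pre-equilibrated at 37 °C >10 min before enzyme start. A405 followed 15 min. Eight concentrations over a 200-fold span. Ki from competitive fit of vi/vc versus [I].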

[2] = biological target: T2, Neutrophil elastase (Homo sapiens, UniProt P08246); experiment: Inhibitory activity against human leukocyte elastase
T2 sequence (P08246 whole entry): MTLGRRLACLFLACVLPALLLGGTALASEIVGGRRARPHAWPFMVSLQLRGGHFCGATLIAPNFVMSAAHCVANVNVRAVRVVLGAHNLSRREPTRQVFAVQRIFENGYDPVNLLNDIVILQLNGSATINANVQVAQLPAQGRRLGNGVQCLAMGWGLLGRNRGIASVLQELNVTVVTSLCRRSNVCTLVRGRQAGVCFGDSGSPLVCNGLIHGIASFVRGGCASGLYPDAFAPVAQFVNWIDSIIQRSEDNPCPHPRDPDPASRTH

[3] = biological target: Prothrombin (Homo sapiens, UniProt P00734); experiment: Inhibition of thrombin at pH 7.5 in HEPES buffer containing 200 mM NaCl with substrate Bz-Phe-Val-Arg-pNA.
Outline: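 Reaction started with enzyme after >10 min equilibration. A405 rise recorded 15 min. Eight compound levels over a 200-fold range. Ki from competitive-model fit of vi/vc.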

[4] = biological target: T2, Neutrophil elastase; experiment: Binding Affinity to inhibit HLE
Outline: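 Purified human leukocyte elastase (3 nM final) with 10 µM […] (below Km 200 µM) in 50 mM HEPES, 200 mM NaCl, pH 7.5, 0.3% DMSO. Inhibitor and substrate pre-equilibrated at 37 °C for >10 min, then enzyme added. A405 read for 15 min. Eight inhibitor levels spanning a 200-fold range. Ki from fit of vi/vc to the competitive-inhibition equation.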

[5] = biological target: T3, Neutrophil elastase (Homo sapiens) (UniProt P08246); details: 0.2 uM
T3 sequence (whole entry): T2 sequence (P08246 whole entry)

[6] = biological target: T3, Neutrophil elastase (Homo sapiens); details: 0.5 uM
[7] = biological target: T3, Neutrophil elastase (Homo sapiens); details: 1 uM
[8] = substrate: O=C(O)COc1cc(Cc2cc(OCc3ccccc3)c(Cc3cc(OCc4ccccc4)c(Cc4cc(OCc5ccccc5)c(Cc5cc(OCc6ccccc6)c(Cc6cc(O)ccc6OCC(=O)O)cc5OCC(=O)O)cc4OCC(=O)O)cc3OCC(=O)O)cc2OCC(=O)O)c(OCc2ccccc2)cc1CO; details: 0.5 uM
[9] = substrate: O=C(O)COc1cc(Cc2cc(OCc3ccccc3)c(Cc3cc(OCc4ccccc4)c(Cc4cc(OCc5ccccc5)c(Cc5cc(OCc6ccccc6)c(Cc6cc(O)ccc6OCC(=O)O)cc5OCC(=O)O)cc4OCC(=O)O)cc3OCC(=O)O)cc2OCC(=O)O)c(OCc2ccccc2)cc1CO; details: 1 uM
[10] = substrate: O=C(O)COc1cc(Cc2cc(OCc3ccccc3)c(Cc3cc(OCc4ccccc4)c(Cc4cc(OCc5ccccc5)c(Cc5cc(OCc6ccccc6)c(Cc6cc(O)ccc6OCC(=O)O)cc5OCC(=O)O)cc4OCC(=O)O)cc3OCC(=O)O)cc2OCC(=O)O)c(OCc2ccccc2)cc1CO; details: 0.2 uM

Molecule: O=C(O)COc1cc(Cc2cc(OCc3ccccc3)c(Cc3cc(OCc4ccccc4)c(Cc4cc(OCc5ccccc5)c(Cc5cc(O)ccc5OCC(=O)O)cc4OCC(=O)O)cc3OCC(=O)O)cc2OCC(=O)O)c(OCc2ccccc2)cc1CO
- Ki [1]: > 15000 nM
- Ki [2]: 130 nM
- Ki [3]: 750 nM

Molecule: COCCOCOc1cc(Cc2cc(OC)c(Cc3cc(OC)c(Cc4cc(OC)c(Cc5cc(OC)c(Cc6cc(OC)ccc6OCC(=O)O)cc5OCOCCOC)cc4OCC(=O)O)cc3OCOCCOC)cc2OCC(=O)O)c(OC)cc1C
- Ki [1]: > 15000 nM
- Ki [2]: 1000 nM
- Ki [3]: 240 nM

Molecule: CC(C)(C)c1cc2c(OCC(=O)O)c(c1)Cc1cc(C(C)(C)C)cc(c1OCC(=O)O)Cc1cc(C(C)(C)C)cc(c1OCC(=O)O)Cc1cc(C(C)(C)C)cc(c1OCC(=O)O)Cc1cc(C(C)(C)C)cc(c1OCC(=O)O)Cc1cc(C(C)(C)C)cc(c1OCC(=O)O)Cc1cc(C(C)(C)C)cc(c1OCC(=O)O)Cc1cc(C(C)(C)C)cc(c1OCC(=O)O)C2
- Ki [2]: 1300 nM

Molecule: O=C(O)COc1cc(Cc2cc(OCc3ccccc3)c(Cc3cc(OCc4ccccc4)c(Cc4cc(O)ccc4OCC(=O)O)cc3OCC(=O)O)cc2OCC(=O)O)c(OCc2ccccc2)cc1CO
- Ki [1]: > 15000 nM
- Ki [2]: 8300 nM
- Ki [3]: > 15000 nM

Molecule: COc1ccc(OCC(=O)O)c(Cc2cc(O)c(Cc3cc(OCC(=O)O)c(Cc4cc(O)c(Cc5cc(OCC(=O)O)c(Cc6cc(O)c(C)cc6OC)cc5OC)cc4OC)cc3OC)cc2OC)c1
- Ki [1]: > 15000 nM
- Ki [2]: 1300 nM
- Ki [3]: > 15000 nM

Molecule: COc1ccc(OCC(=O)O)c(Cc2cc(OCCCc3ccccc3)c(Cc3cc(OCC(=O)O)c(Cc4cc(OCCCc5ccccc5)c(Cc5cc(OCC(=O)O)c(Cc6cc(OCCCc7ccccc7)c(C)cc6OC)cc5OC)cc4OC)cc3OC)cc2OC)c1
- Ki [1]: > 15000 nM
- Ki [2]: 100 nM
- Ki [3]: 1700 nM

B1: Neutrophil elastase (Homo sapiens), P08246 (protein)
chain: T2 sequence (P08246 whole entry)
- Km [8]: 1.1 µM
- Km [9]: 2.3 µM
- Km [10]: 0.77 µM

Further molecules by falling Ki [2], results first:

- Ki [1]: 1500 nM
- Ki [2]: 200 nM
- Ki [3]: > 15000 nM
Molecule: COc1cc(CO)c(OCc2ccccc2)cc1Cc1cc(OC)c(Cc2cc(OC)c(Cc3cc(OC)c(Cc4cc(OC)c(Cc5cc(O)ccc5OCC(=O)O)cc4OCc4ccccc4)cc3OCC(=O)O)cc2OCc2ccccc2)cc1OCC(=O)O

- Ki [1]: > 15000 nM
- Ki [2]: 120 nM
- Ki [4]: 190 nM
- Ki [3]: > 15000 nM
- Vm [5]: 0.2 µM
- Vm [6]: 0.2 µM
- Vm [7]: 0.2 µM
Molecule: O=C(O)COc1cc(Cc2cc(OCc3ccccc3)c(Cc3cc(OCc4ccccc4)c(Cc4cc(OCc5ccccc5)c(Cc5cc(OCc6ccccc6)c(Cc6cc(O)ccc6OCC(=O)O)cc5OCC(=O)O)cc4OCC(=O)O)cc3OCC(=O)O)cc2OCC(=O)O)c(OCc2ccccc2)cc1CO

- Ki [1]: > 15000 nM
- Ki [2]: 20 nM
- Ki [3]: > 15000 nM
Molecule: COc1ccc(OCC(=O)O)c(Cc2cc(OCC3CCCCC3)c(Cc3cc(OCC(=O)O)c(Cc4cc(OCC5CCCCC5)c(Cc5cc(OCC(=O)O)c(Cc6cc(OCC7CCCCC7)c(C)cc6OC)cc5OC)cc4OC)cc3OC)cc2OC)c1

- Ki [1]: > 15000 nM
- Ki [2]: 17 nM
- Ki [3]: 1400 nM
Molecule: COc1ccc(OCC(=O)O)c(Cc2cc(OCCCCCc3ccccc3)c(Cc3cc(OCC(=O)O)c(Cc4cc(OCCCCCc5ccccc5)c(Cc5cc(OCC(=O)O)c(Cc6cc(OCCCCCc7ccccc7)c(C)cc6OC)cc5OC)cc4OC)cc3OC)cc2OC)c1
